# Measurements from ChEMBL document CHEMBL4513216, “Probing the Open Global Health Chemical Diversity Library for Multistage-Active Starting Points for Next-Generation Antimalarials” (ACS Infect Dis, 2020).
# Assay: Toxicity liver stage against HepG2, at 10uM
# Assay type: cell-based
# Set-up: test concentration 10 uM, cell line HepG2-A16-CD81EGFP
# Details: human, HepG2-A16-CD81EGFP cells; read-out: INHIBITION
# In short: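 Uninfected HepG2-A16-CD81EGFP cells, 3 × 10^3 per well, 1536-well, plated on prespotted compound at 10 μM final, parasite-free screening media added to match infected plates; puromycin 10 μM positive, DMSO 0.5% negative; run in parallel with 48 h PbLuc assay at 37 °C, 5% CO2; viability by CellTiter-Glo luminescence, normalized to controls.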
row,Structure (SMILES),cytotoxicity at 10 µM [%]
1,CCCc1ncc(C(=O)c2ccc(OC)cc2)n1C,22.3
2,COCC(=O)NC[C@H]1C[C@@H]2CCN1C[C@@H]2CN1CCc2ccccc21,3.29
3,CC(=O)N1CCC(N2C[C@@H](F)[C@@H](OCc3nc4ncccc4[nH]3)C2)CC1,6.1
4,COc1ccc2[nH]c(C[C@@H]3C[C@@H](C(C)C)[C@H](CN(C)C)C=C3C)nc2c1,-0.626
5,CC1(CO)COC(Cc2ccc(Cl)cc2)=N1 (configuration not stated),12.6
6,CC1=Nc2c(c(=O)[nH]n2C2CCOCC2)C(c2cccc(O)c2)S1 (configuration not stated),-6.81
7,O=C(Cc1cccc(F)c1)N1C[C@H]2CN(Cc3cccnc3)C[C@H]2C1,0.0515
8,CCN1C(=O)CCC12CCCN(CCc1ccccc1)C2 (configuration not stated),-0.449
9,CC(C)NC(=O)[C@H]1CCS(=O)(=O)[C@@H]2CN(c3ncccn3)C[C@H]12,-123
10,CC(=O)N1CCc2nc3sc(C(N)=O)c(N)c3c(C(F)(F)F)c2C1,6.28
11,CC(=O)c1cccc(-n2nc(C(C)=O)c(C(C)=O)c2C)c1,4.45
12,COc1ncccc1C(=O)Nc1nc2c(s1)CN(S(=O)(=O)C1CC1)CC2,-9.04
13,COc1ccccc1S(=O)(=O)N1CCC(Oc2cccnn2)CC1,-7.33
14,CCC(=O)N1CCC2(CC1)COc1ccccc1S(=O)(=O)N(C)C2,-6.71
15,Cc1noc(C2CCC3(CCN(C(=O)C4=CCCCC4)CC3)O2)n1 (configuration not stated),-7.36
16,COCCN1CCN(C(=O)C2CC=CC2)Cc2cccnc21,-11.1
17,c1cnc(N2C[C@H]3CCN(c4cccnc4)C[C@H]3C2)nc1,-14.7
18,O=C(NCC1CC1)C1CN(C(=O)c2cccnc2)CC12CCOCC2 (configuration not stated),3.25
19,COCC(=O)Nc1cnn(COc2ccc(F)cc2Cl)c1,-4.52
20,CCn1cc(Br)c(C(=O)NCc2cccnc2)n1,-10.1
21,Cc1nccn1[C@@H]1CC[C@@H](N(C)S(=O)(=O)c2ccccc2F)[C@H]1O,1.17
22,Cc1c[nH]c(C2CCCN2C(=O)CCc2c(C)n[nH]c2C)n1 (configuration not stated),-1.4

row,Structure (SMILES),cytotoxicity at 10 µM [%]
1,CC1(C(=O)NC2CCCC2)CCCN(c2ncccn2)C1 (configuration not stated),-27.3
2,CCS(=O)(=O)N1CCCC(c2ccnc(N(C)C)c2)C1 (configuration not stated),-5.16
3,CC(C)(C)C(=O)Nc1cnn(-c2ccccc2S(C)(=O)=O)c1,3.65
4,COc1ccccc1OCCNC(=O)NCc1nc(C)no1,6.67
5,CCc1cnc(CN(C)C2CCN(c3sccc3C#N)C2=O)s1 (configuration not stated),8.32
6,COc1cccc(OC)c1CC(=O)NC(C#N)c1ccsc1 (configuration not stated),14.9
7,CCn1c(C)cc(C(=O)N2CCC(Nc3cccnn3)CC2)c1C,4.71
8,CC(=O)NC1(C(=O)N2CCC(Nc3cccnn3)CC2)CCCCC1,-5.26
9,Cc1nc(N2CCN(C(=O)CC3CCCC3)CC2)c2cnn(C)c2n1,6.24
10,CCOCCC1(CNC(=O)c2ccsc2)CCC1,7.92
11,COc1ncccc1CNC(=O)N1CCC(CNC(C)=O)CC1,3.4
12,Cc1c(C(=O)NCCCC(N)=O)sc2ccc(F)cc12,14.6
13,OCC1(NCc2cnc(-c3cccs3)s2)CCOCC1,-1.99
14,CN(Cc1cnn(C)c1)C(=O)c1ccc(=O)n(Cc2ccccc2)n1,-134
15,Cc1nsc(NCCNS(=O)(=O)c2ccccc2)n1,-2.78
16,CCOc1ncccc1C(=O)N1CCCC(n2nc(C)cc2C)C1 (configuration not stated),-5.54
17,NC(=O)N1CC(OCc2cccc3ccccc23)C1,-0.396
18,CCN(C)c1ccc(CNC(=O)c2ccc(NC(N)=O)cc2)cc1F,7.52
19,O=c1[nH]c2ccccc2c(=O)n1Cc1nnnn1C1CC1,-16.1
20,CC(C)NC(=O)CC(C)NC(=O)N(C)Cc1cc(Cl)cn1C (configuration not stated),-0.414
21,CCN1CCN(S(=O)(=O)c2c[nH]c(C(C)C)n2)c2ccccc21,4.65
22,O=C(NCCN1CCOCC1)N(Cc1ccoc1)C1CCCCC1,-0.315

row,Structure (SMILES),cytotoxicity at 10 µM [%]
1,Cc1ccsc1C(=O)Nc1cc(Br)c(=O)n(C)c1,-15.1
2,CC(C)(C(N)=O)S(=O)(=O)c1ccc(Br)cc1,4.4
3,CCN(c1ccc(C(=O)NCc2ccnc(C)n2)cc1)C(C)C,-8.78
4,N#Cc1cccnc1NCc1cccnc1N1CCC(C(N)=O)CC1,-0.179
5,CN(CCOc1cccc(CN)c1)C1CCOCC1,-1.35
6,O=C(NCC(O)c1ccc(F)c(F)c1)c1cccnc1OCC(F)(F)F (configuration not stated),-10.2
7,O=C(CCc1nccs1)N1CCCC(N2CCNC2=O)C1 (configuration not stated),-18.3
8,CCN(Cc1cccnc1)CC1CCCO1 (configuration not stated),-10.7
9,Cc1cc2ccccc2n1CCC(=O)NCCS(C)(=O)=O,-5.79
10,Cc1cc(C(F)(F)F)cc(N2C[C@@H](CN(C)CCO)[C@@H](CO)C2)n1,-14.4
11,Cc1nc(CC(=O)N2CCCN(c3ccc(F)cc3)CC2)cs1,3.35
12,CCN1CCC(CC(=O)NCCc2nc(N)cc(O)n2)CC1,0.821
13,Cc1ncsc1CCN(C)C(=O)C(c1cccnc1)N1CCOCC1 (configuration not stated),-6.02
14,O=C1CCOCCN1Cc1ccc(Cl)c(F)c1,-3.31
15,Cc1cccc(C(C(=O)N2CCN(C(=O)c3ccc[nH]3)CC2)N(C)C)c1 (configuration not stated),-7.55
16,CC1(C)CNC(=O)c2nc(-c3nnc(-c4ccccc4)[nH]3)[nH]c2C1,-5.79
17,COCCC1(CO)CCCN(C(=O)c2cc(=O)[nH]c(=O)[nH]2)C1 (configuration not stated),-5.16
18,CCc1nc2c(c(N(C)Cc3nncn3CCOC)n1)CCNCC2,-7.63
19,O=c1c2ccccc2cnn1Cc1cncn1C1CC1,3.72
20,O=C(c1cncc(NCC2COc3ccccc3C2)n1)N1CCCCC1 (configuration not stated),1.64
21,CO[C@H]1CNC[C@@H]1NC(=O)CCc1nc(-c2ccccc2)no1,-1.13
22,Nc1cnc(-c2cccc3c2CCNC3)cn1,-12

row,Structure (SMILES),cytotoxicity at 10 µM [%]
1,O=C(C1CCCC1)N1CC[C@]2(O)CCN(Cc3ncccn3)C[C@@H]2C1,9.04
2,CCc1ncc(C(=O)NCCn2c(C)cc(C)nc2=O)cn1,-1.75
3,COc1ccc(OCC(C)NS(C)(=O)=O)cc1 (configuration not stated),16.6
4,COc1ccccc1OCc1cc(C(=O)N2C[C@H](O)[C@@H](N(C)C)C2)n[nH]1,3.2
5,O=C(O)[C@]12CCCN(Cc3ccncc3)[C@@H]1CCN(c1cnccn1)C2,20.4
6,Cc1scc(C(=O)N2CCC3(CC(=O)NC3=O)C2)c1-c1ccccc1 (configuration not stated),-17.5
7,Cc1nc(-c2cccc(C(=O)O)c2)cc(C2CCN(C(C)C)C2)n1 (configuration not stated),5.32
8,Cc1cnc(C(=O)N2CCCCC2c2[nH]ncc2S(C)(=O)=O)cn1 (configuration not stated),2.12
9,CCOc1ccc2cc(C(=O)N3CCn4c(CC)nnc4C3)[nH]c2c1,-4.77
10,COC(=O)c1ccc(N2CCN(CCS(C)(=O)=O)C(C)C2)cc1 (configuration not stated),-5.57
11,O=C(CN1CCCCC1Cn1cncn1)NCCOc1ccccc1 (configuration not stated),-3.54
12,CCNc1cc2c(nn1)CCN(C(=O)CCc1c(C)noc1Cl)C2,-3.25
13,Cc1nnc(NCc2cccnc2OCC(F)(F)F)c(C#N)c1C,-7.77
14,Cc1nnc2n1CCN(Cc1csc(COc3ccccc3)n1)C2,-14.3
15,CCc1noc(C(C)N2CCN(CCN3CCCC3=O)CC2)n1 (configuration not stated),-9.37
16,Cc1cccc(NC2CCN(C(=O)Nc3ccc(F)cc3C)CC2)n1,-11.7
17,O=C(CCCc1ccccn1)N1CCCC1c1noc(C2CC2)n1 (configuration not stated),-4.47
18,Cc1ccc(F)c(NC(=O)NCCCn2nc3ccccn3c2=O)c1,-13.3
19,Cn1nc2c(cc1=O)CN(Cc1coc(-c3ccc(F)cc3)n1)CC2,-11.5
20,CC(NC(N)=O)C(=O)N(C)CCCc1cc(-c2ccccc2)no1 (configuration not stated),-1.86
21,CS(=O)(=O)NCC1CCCN(C(=O)COc2ccc(F)cc2)C1 (configuration not stated),-6.38
22,CCc1noc(C(C)N2CCN(Cc3ncc(C(C)(C)C)o3)CC2)n1 (configuration not stated),-6.62

row,Structure (SMILES),cytotoxicity at 10 µM [%]
1,CCNc1cc2c(nn1)CCN(C(=O)c1ccc(NC3CC3)nc1)C2,-12.3
2,CC(c1ccc(F)c(F)c1)N1CCN(Cc2nccn2C)CC1 (configuration not stated),-2.76
3,Cn1c(C2CC2)nc2c1CCN(CCS(=O)(=O)c1ccccc1)C2,3.73
4,CCn1nc2c(cc1=O)CN(CC(=O)Nc1nc(C)c(C)s1)CC2,-8.8
5,COC(=O)c1ccc(CN[C@@H]2COC[C@H]2Cc2cc(C)no2)cc1,-23
6,Cc1oncc1C(=O)N[C@@H]1CN(Cc2ccco2)C[C@@H]2CCCO[C@@H]21,-109
7,c1cnc2c(c1)cc([C@@H]1CCCO1)n2CCN1CCOCC1,-19.7
8,Cc1ccc(C(=O)N2C[C@@H]3[C@@H](C2)OCC(=O)N3Cc2cccnc2)o1,3.8
9,Cc1nc(C2(O)CCCNCC2)sc1CCOc1ccccc1F (configuration not stated),-36.5
10,C[C@@H]1CN(C2CCOC2)C[C@]12CCN(Cc1cccnc1)C2=O (some centres not stated),-106
11,COCC(=O)NC[C@]12COC[C@H]1CN(Cc1ccc3c(c1)OCO3)C2,-112
12,CN(C)S(=O)(=O)N1CC[C@]2(C[C@H](Oc3cccnc3)CO2)C1,-0.465
13,Cc1cccc(CN2CCC3(CCCN(C(=O)NC4CC4)C3)C2=O)n1 (configuration not stated),12.2
14,Cc1ccoc1C(=O)N1C[C@@H]2[C@@H](C1)OCC(=O)N2Cc1cccnc1,9.38
15,CO[C@H]1CCN(Cc2cnn(C)c2)[C@@H]2CN(Cc3cccnc3)C[C@H]12,-4.17
16,NC(=O)C1Cn2ccnc2C2(CCN(C(=O)NC3CCCC3)CC2)O1 (configuration not stated),-104
17,c1ccc(CO[C@@H]2CN(Cc3cccnc3)[C@@H]3COC[C@@H]32)nc1,-98.7
18,Cc1ccc(CNS(=O)(=O)C=c2[nH]c(=O)n3cccc3c2=O)cc1,6.38
19,CN(C)C(=O)CN1C[C@H]2CC[C@@H](C1)N(Cc1cc(F)ccc1F)C2,-24
